Reference: PMC3095849 (Bioorganic & medicinal chemistry, 2011)
Counter-ions that a name gives are not always drawn. Like-named read-outs stand apart in the source and are kept apart here.

Assays:
human κ opioid receptor [1] = target: T1, human κ opioid receptor (Homo sapiens, UniProt P41145); conditions: cited from earlier work
human κ opioid receptor [2] = target: T1, human κ opioid receptor; assay: Opioid binding, [3H]U69,593, CHO membranes; conditions: ratio of Ki values μ/κ/δ
human κ opioid receptor [3] = target: T1, human κ opioid receptor; assay: [35S]GTPγS binding assay, agonist properties, kappa; assay type: biochemical
human μ opioid receptor = human μ opioid receptor (Homo sapiens, UniProt P35372); assay: [35S]GTPγS binding assay, agonist properties, mu; assay type: biochemical
human μ opioid receptor, sequence (P35372 whole entry): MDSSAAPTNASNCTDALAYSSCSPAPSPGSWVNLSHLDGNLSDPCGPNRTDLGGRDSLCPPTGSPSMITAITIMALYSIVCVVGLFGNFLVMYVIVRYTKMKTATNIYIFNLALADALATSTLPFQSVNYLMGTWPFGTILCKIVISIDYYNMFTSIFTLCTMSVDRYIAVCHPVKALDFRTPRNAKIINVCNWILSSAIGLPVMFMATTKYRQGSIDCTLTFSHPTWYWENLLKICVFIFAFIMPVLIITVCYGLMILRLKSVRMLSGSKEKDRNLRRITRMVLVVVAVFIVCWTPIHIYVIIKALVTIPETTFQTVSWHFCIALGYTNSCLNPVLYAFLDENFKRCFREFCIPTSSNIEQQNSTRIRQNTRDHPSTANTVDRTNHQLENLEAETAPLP
How it was run: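 CHO cells stably expressing human μ receptor, grown in DMEM with 10% FBS at 37°C, 5% CO2. Membranes incubated with 12 concentrations of test compound in 50 mM Tris-HCl pH 7.4, 3 μM GDP, 3 mM MgCl2, 0.2 mM EGTA, 100 mM NaCl, plus 0.08 nM [35S]GTPγS, 60 min, 30°C. Nonspecific: 10 μM GTPγS. Filtration, scintillation counting. EC50 and Emax calculated. Three experiments in triplicate.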

human κ opioid receptor [4] = target: T1, human κ opioid receptor; assay: [35S]GTPγS binding assay, inhibition of U50,488-stimulated binding, kappa; assay type: biochemical; conditions: read-out: Kappa (Antagonist) IC50; binding stimulated by 100 nM U50,488
How it was run: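 Antagonist mode: membranes from CHO cells stably expressing human κ receptor, with 12 concentrations of test compound and 0.08 nM [35S]GTPγS. Buffer: 50 mM Tris-HCl pH 7.4, 3 μM GDP, 3 mM MgCl2, 0.2 mM EGTA, 100 mM NaCl. Incubated 60 min at 30°C. Nonspecific binding: 10 μM GTPγS. Filtered and counted. IC50 and Imax calculated. Three experiments in triplicate, mean ± SEM.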

T1 sequence (P41145 whole entry): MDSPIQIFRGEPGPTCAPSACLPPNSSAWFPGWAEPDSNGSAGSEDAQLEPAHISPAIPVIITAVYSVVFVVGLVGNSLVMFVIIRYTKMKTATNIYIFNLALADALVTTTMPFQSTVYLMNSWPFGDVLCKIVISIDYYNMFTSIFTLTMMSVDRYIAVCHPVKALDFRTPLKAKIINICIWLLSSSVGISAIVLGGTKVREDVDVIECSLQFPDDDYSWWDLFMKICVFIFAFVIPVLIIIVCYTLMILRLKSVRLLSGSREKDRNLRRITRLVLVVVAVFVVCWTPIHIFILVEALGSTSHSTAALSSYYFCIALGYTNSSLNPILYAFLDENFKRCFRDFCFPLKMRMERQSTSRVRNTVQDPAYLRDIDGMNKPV

Row | Compound | Selectivity μ : κ : δ (human κ opioid receptor [1]) | Selectivity μ : κ : δ (human κ opioid receptor [2]) | Functional character at κ receptor (full/partial agonist) (human κ opioid receptor [3]) | Functional character at μ receptor (full/partial agonist) (human μ opioid receptor) | IC50 (human κ opioid receptor [4]) [µM]
1 | O=C(CCCCCCCCC(=O)Oc1ccc2c(c1)[C@@]13CCCC[C@H]1[C@@H](C2)N(CC1CCC1)CC3)Oc1ccc2c(c1)[C@@]13CCCC[C@H]1[C@@H](C2)N(CC1CCC1)CC3 [Compound 3] | 2/1/90 | – | – | – | –
2 | O=C(/C=C/C(=O)Oc1ccc2c(c1)[C@@]13CCCC[C@H]1[C@@H](C2)N(CC1CCC1)CC3)Oc1ccc2c(c1)[C@@]13CCCC[C@H]1[C@@H](C2)N(CC1CCC1)CC3 [Compound 4] | 3/1/120 | – | – | – | –
3 | CO[C@@]12CCCC[C@@]13CCN(CC1CCC1)[C@@H]2Cc1ccc(O)cc13 [Compound 8, (−)-14-methoxybutorphanol] | – | 1/1/58 | partial κ agonists | – | –
4 | CO[C@@]12CCCC[C@@]13CCN(CC1CCC1)[C@@H]2Cc1ccc(OC(=O)CCCCCCCCC(=O)Oc2ccc4c(c2)[C@@]25CCCC[C@@]2(OC)[C@@H](C4)N(CC2CCC2)CC5)cc13 [Compound 9b, Bis((−)-14-methoxy-17-N-cyclobutylmethyl)morphinan-3-yl) decanedioate] | – | 1/1/50 | partial κ agonists | – | –
5 | Nc1nc2cc3c(cc2s1)C[C@@H]1[C@@H]2CCCC[C@]32CCN1CC1CC1 [Compound 10, ATPM] | 31/1/592 | – | – | – | –
6 | O=C(CCCCCCCCC(=O)Nc1nc2cc3c(cc2s1)C[C@@H]1[C@@H]2CCCC[C@]32CCN1CC1CC1)Nc1nc2cc3c(cc2s1)C[C@@H]1[C@@H]2CCCC[C@]32CCN1CC1CC1 [Compound 11, Bis((−)-3-aminothiazolo-N-cyclopropyl-methylmorphinan)sebacamide hydrochloride] | – | 24/1/460 | full κ agonists | partial μ agonists | > 10
7 | c1c2c(cc3sc(NCCCCCCCCCCNc4nc5cc6c(cc5s4)C[C@@H]4[C@@H]5CCCC[C@]65CCN4CC4CC4)nc13)C[C@@H]1[C@@H]3CCCC[C@]23CCN1CC1CC1 [Compound 12, (−)-3,3′-(decane-1,10-diaminothiazolo)bis(cyclopropylmethyl)morphinan hydrochloride] | – | 9/1/140 | full κ agonists | partial μ agonists | > 10
8 | CO[C@@]12CCCC[C@@]13CCN(CC1CCC1)[C@@H]2Cc1ccc(OC(=O)CCCCCCCCC(=O)OCc2ccccc2)cc13 [Compound 13b, Benzyl (−)-14-methoxy-butorphanol-3-yl decanedioate] | – | 1/1/93 | partial κ agonists | – | –
9 | C=CCN1CC[C@]23c4c5ccc(OC(=O)CCCCCCCCC(=O)Oc6ccc7c(c6)[C@@]68CCCC[C@@]6(O)[C@@H](C7)N(CC6CCC6)CC8)c4O[C@H]2C(=O)CC[C@@]3(O)[C@H]1C5 [Compound 15a, (5α)-17-Allyl-14-hydroxy-6-oxo-4,5-epoxymorphinan-3-yl-17-((−)-N-cyclobutylmethyl-14-hydroxyl-mophinan-3-yl) decanedioate.] | – | 3/1/130 | partial κ agonists | – | –
10 | O=C(CCCCCCCCC(=O)Oc1ccc2c(c1)[C@@]13CCCC[C@@]1(O)[C@@H](C2)N(CC1CCC1)CC3)Oc1ccc2c(c1)[C@@]13CCCC[C@H]1[C@@H](C2)N(CC1CCC1)CC3 [Compound 15b, ((−)-17-N-cyclobutylmethyl)morphinan-3-yl-((−)-14-hydroxyl-17-N-cyclobutylmethyl) morphinan-3-yl) decanedioate] | – | 1/1/110 | partial κ agonists | – | –
11 | C=CCN1CC[C@]23c4c5ccc(OC(=O)CCCCCCCCC(=O)Oc6ccc7c(c6)[C@@]68CCCC[C@@]6(OC)[C@@H](C7)N(CC6CCC6)CC8)c4O[C@H]2C(=O)CC[C@@]3(O)[C@H]1C5 [Compound 15c, (5α)-17-allyl-14-hydroxy-6-oxo-4,5-epoxymorphinan-3-yl-((−)-14-methoxyl-17-N-cyclobutylmethyl)morphinan-3-yl) decanedioate] | – | 4/1/280 | partial κ agonists | – | –
